Experimental data taken from publication PMC8694313 (RSC Advances, 2021).
Converted amounts (≈) assume the structure as drawn.

Columns and labels:
[1] = tested on: carrageenan-induced paw edema; test: Carrageenan induced hind paw edema assay; assay type: in vivo; conditions: rat, 100 mg kg^−1 p.o., mean ± SEM
Summary of the method: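 Rats, six per group, acclimatized one week (25 ± 2 °C, 12 h light/dark, standard pellets, water ad libitum). […] Paw volume measured by plethysmometer displacement to the lateral malleolus at 1, 3 and 6 h. Mean ± SEM.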

[2] = tested on: Staphylococcus aureus; test: In vitro antibacterial MIC determination; assay type: cell-based
Summary of the method: (§1)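 Bacteria grown on nutrient agar, subcultured to log phase in nutrient broth, then diluted in sterile saline to about 10^5–10^6 CFU mL−1. Test compounds diluted in acetone, DMSO or diethyl ether (ether preferred). Saturated disks placed on spread-plated inoculum and incubated at 37 °C for 24 h. MIC determined across different compound concentrations, with streptomycin as standard.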

[3] = tested on: Escherichia coli; test: In vitro antibacterial MIC determination; assay type: cell-based
Summary of the method: as §1

[4] = tested on: cotton pellet induced granuloma; test: Cotton pellets induced granuloma assay; assay type: in vivo; conditions: rat, 100 mg kg^−1 p.o. for 8 d, mean ± SEM
Summary of the method: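 Two sterile 10 mg cotton pellets implanted ventrally in rats, six per group. […] On day 9 rats were killed under excess ether. Pellets were freed of tissue and weighed wet, then dried at 55 °C for 6 h or to constant weight. Granuloma equals dry weight minus cotton weight. Mean ± SEM.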

[5] = tested on: Pseudomonas aeruginosa; test: In vitro antibacterial MIC determination; assay type: cell-based
Summary of the method: as §1

[6] = tested on: RAW 264.7 cells; test: MTT assay, LPS-induced inflammation in RAW 264.7; assay type: cell-based, murine; conditions: RAW 264.7, pre-treatment 100 μM and 200 μM, then LPS; Fig. 4
Summary of the method: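 Mouse RAW 264.7 macrophages kept in high-glucose DMEM with 10% heat-inactivated FBS and 1% penicillin–streptomycin at 37 °C, 5% CO2. Cells seeded at 5 × 10^5 cells per mL, pretreated 1 h with test compound (100 or 200 μM), then stimulated with […] for 24 h. Medium replaced; 0.5 mg mL−1 MTT for 3 h; formazan dissolved in DMSO; OD read at 540 nm. Percent inflammation derived by subtracting percent viability relative to control.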

[7] = tested on: RAW 264.7 cells; test: Nitrite; assay type: cell-based, murine; conditions: RAW 264.7, 100 μM and 200 μM pre-treatment; Fig. 5
Summary of the method: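 RAW 264.7 cells (1 × 10^6) seeded in flasks and left to adhere overnight. Pretreated 1 h with test compound (100 or 200 μM), then 100 μM LPS for 24 h at 37 °C, 5% CO2. Supernatant mixed with an equal volume of Griess reagent (0.1% naphthylethylenediamine and 1% sulfanilamide, 1:1, in 5% phosphoric acid) for 10 min in the dark at room temperature; A540 read. Nitrite quantified from a NaNO2 standard curve (0.1–6.25 μM), expressed as μmol NO2−/mg protein. Triplicates.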

[8] = tested on: Rhizopus arrhizus; test: In vitro antifungal MIC, poison plate technique; assay type: cell-based
[9] = tested on: Aspergillus niger; test: In vitro antifungal MIC, poison plate technique; assay type: cell-based
[10] = biological target: T1, COX-2 (Ovis aries, UniProt P79208); test: Colorimetric COX; assay type: biochemical, ovine; conditions: read-out: % inhibition of COX, COX-2
T1 sequence (P79208 17-603): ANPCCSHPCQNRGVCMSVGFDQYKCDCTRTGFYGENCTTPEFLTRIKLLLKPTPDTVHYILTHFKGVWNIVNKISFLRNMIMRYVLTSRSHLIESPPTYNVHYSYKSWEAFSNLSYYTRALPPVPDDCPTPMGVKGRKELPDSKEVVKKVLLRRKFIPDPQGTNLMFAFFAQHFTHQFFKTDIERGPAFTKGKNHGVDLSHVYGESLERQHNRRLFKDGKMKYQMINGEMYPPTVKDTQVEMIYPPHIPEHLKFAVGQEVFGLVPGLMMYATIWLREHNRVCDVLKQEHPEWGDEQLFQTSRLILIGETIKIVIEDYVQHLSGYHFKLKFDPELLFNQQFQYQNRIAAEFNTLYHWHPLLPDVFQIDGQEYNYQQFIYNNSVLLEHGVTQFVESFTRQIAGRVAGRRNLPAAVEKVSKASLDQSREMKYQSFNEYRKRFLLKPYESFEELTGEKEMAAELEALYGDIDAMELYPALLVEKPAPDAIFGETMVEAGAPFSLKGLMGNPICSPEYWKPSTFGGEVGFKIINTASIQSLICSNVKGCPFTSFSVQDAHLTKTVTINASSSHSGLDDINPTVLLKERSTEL

[11] = biological target: T2, COX-1 (Ovis aries, UniProt P05979); test: Colorimetric COX; assay type: biochemical, ovine; conditions: read-out: % inhibition of COX, COX-1
T2 sequence (P05979 25-600): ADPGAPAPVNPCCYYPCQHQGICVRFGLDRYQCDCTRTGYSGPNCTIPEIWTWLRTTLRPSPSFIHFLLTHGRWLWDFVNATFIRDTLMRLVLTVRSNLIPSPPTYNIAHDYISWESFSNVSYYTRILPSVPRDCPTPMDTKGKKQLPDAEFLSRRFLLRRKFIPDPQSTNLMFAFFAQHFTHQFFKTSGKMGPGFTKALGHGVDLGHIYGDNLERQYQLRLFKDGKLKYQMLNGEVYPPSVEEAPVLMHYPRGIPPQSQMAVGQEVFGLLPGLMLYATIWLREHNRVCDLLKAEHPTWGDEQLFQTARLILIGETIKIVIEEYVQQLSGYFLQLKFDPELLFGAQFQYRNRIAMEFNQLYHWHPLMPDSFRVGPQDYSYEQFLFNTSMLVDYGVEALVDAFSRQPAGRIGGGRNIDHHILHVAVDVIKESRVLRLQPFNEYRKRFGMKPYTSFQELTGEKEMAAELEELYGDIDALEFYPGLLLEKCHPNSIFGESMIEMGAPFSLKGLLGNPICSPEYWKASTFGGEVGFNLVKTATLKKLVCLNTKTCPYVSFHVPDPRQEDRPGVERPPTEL

[12] = tested on: Bacillus subtillis; test: In vitro antibacterial MIC determination; assay type: cell-based
Summary of the method: as §1

[13] = tested on: Aspergillus flavus; test: In vitro antifungal MIC, poison plate technique; assay type: cell-based

| SMILES | Paw volume ([1]; 1 h after carrageenan) [mL] | Paw volume ([1]; 3 h after carrageenan) [mL] | Paw volume ([1]; 6 h after carrageenan) [mL] | MIC [2] [µg/mL] | MIC [3] [µg/mL] | Weight, Dry (cotton pellet) [4] [mg] | Weight, Wet (cotton pellet) [4] [mg] | MIC [5] [µg/mL] | anti-inflammatory activity against LPS induced cell death / inflammation (MTT) [6] | inhibition of LPS-induced NO production [7] | MIC [8] [µg/mL] | MIC [9] [µg/mL] | inhibition at 100 µM [10] [%] | inhibition at 200 µM [10] [%] | inhibition at 100 µM [11] [%] | inhibition at 200 µM [11] [%] | MIC [12] [µg/mL] | MIC [13] [µg/mL] |
| --- | --- | --- | --- | --- | --- | --- | --- | --- | --- | --- | --- | --- | --- | --- | --- | --- | --- | --- |
| O=S(=O)(NC[C@@H](O)[C@@H]1CCc2cc(F)ccc2O1)c1cccc(C(F)(F)F)c1 [Compound 8e, N-((R)-2-((S)-6-Fluorochroman-2-yl)-2-hydroxyethyl)-3-(trifluoromethyl)benzenesulfonamide] | 0.68 ± 0.96 | 0.74 ± 0.29 | 1.19 ± 0.65 | 20.4 ± 0.62 (≈ 48.7 µM) | 26.3 ± 0.28 (≈ 62.6 µM) | 76.45 ± 1.95 | 152.40 ± 1.57 | 26.7 ± 0.88 (≈ 63.7 µM) | strong anti-inflammatory activity | strong inhibition | 16.6 ± 0.52 (≈ 39.7 µM) | 11.7 ± 0.35 (≈ 27.9 µM) | 35.55 ± 0.22 | 57.72 ± 0.36 | 48.4 ± 0.84 | 71.55 ± 0.15 | 19.7 ± 0.36 (≈ 46.9 µM) | 14.1 ± 0.55 (≈ 33.6 µM) |
| O=S(=O)(NC[C@@H](O)[C@@H]1CCc2cc(F)ccc2O1)c1ccc(F)cc1F [Compound 8f, N-((R)-2-((S)-6-Fluorochroman-2-yl)-2-hydroxyethyl)-2,4-difluorobenzenesulfonamide] | 0.62 ± 0.10 | 0.86 ± 0.32 | 1.10 ± 0.13 | 19.9 ± 0.66 (≈ 51.3 µM) | 24.1 ± 1.02 (≈ 62.1 µM) | 70.66 ± 2.33 | 139.82 ± 2.42 | 26.8 ± 0.55 (≈ 69.3 µM) | strong anti-inflammatory activity | strong inhibition | 19 ± 0.2 (≈ 49.2 µM) | 15.7 ± 0.69 (≈ 40.4 µM) | 28.7 ± 0.07 | 52.1 ± 0.78 | 33.9 ± 1.06 | 73.85 ± 0.54 | 16.2 ± 0.94 (≈ 41.9 µM) | 16.2 ± 0.82 (≈ 41.8 µM) |
